Activity calls are given as the source filed them. No cut-off for these calls is given here.
How the values were obtained:
Type in all cases: functional, cell-based
[1] = Cytotoxicity against human KKU-M139 cells
Summary of the method: (§1)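 SRB assay: cells seeded at 0.5–1.0 × 10^5 cells/mL and held 24 h at 37 °C. Compounds added in triplicate at final 0.025, 0.16, 0.8, 4 and 20 µg/well, with 0.1% DMSO as solvent control. Exposure was 72 h at 37 °C, plus a 1 h starting-cell plate. Cells fixed with TCA, stained with SRB, OD read at 510 nm. IC50 taken as 50% reduction of control protein increase.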

[2] = Cytotoxicity against human KKU100 cells; summary of the method: as §1
[3] = Cytotoxicity against human KKU-M156 cells; summary of the method: as §1
[4] = Cytotoxicity against human KKU-M213 cells; summary of the method: as §1
[5] = Cytotoxicity against human KKU-M214 cells; summary of the method: as §1
KKU-M213 = experiment: Cytotoxicity against human KKU-M213 cells at 75 uM
KKU-M139 = experiment: Cytotoxicity against human KKU-M139 cells at 75 uM
KKU-M214 = experiment: Cytotoxicity against human KKU-M214 cells at 75 uM
KKU-M156 = experiment: Cytotoxicity against human KKU-M156 cells at 75 uM
KKU100 = experiment: Cytotoxicity against human KKU100 cells at 75 uM

SMILES	IC50 [1] [µM]	IC50 [2] [µM]	IC50 [3] [µM]	IC50 [4] [µM]	IC50 [5] [µM]	Activity (KKU-M213)	Activity (KKU-M139)	Activity (KKU-M214)	Activity (KKU-M156)	Activity (KKU100)
C/C1=C\CC(C)(C)C(C#N)CC(=O)/C(C)=C/CC1 (stereo not given)	55.9	25.7	37.3	45.1	54.5					
C/C1=C\CC(C)(C)/C=C/C(=O)/C(C)=C/CC1						inactive	inactive	inactive	inactive	inactive
C/C1=C\CC(C)(C)/C=C/C(=O)[C@H](C)[C@H](N(C)C)CC1						inactive	inactive	inactive	inactive	inactive
C/C1=C\CC(C)(C)C(C#N)CC(=O)[C@H](C)[C@H](N(C)C)CC1 (stereo not given in full)						inactive	inactive	inactive	inactive	inactive
CCCCN(C(C)=O)[C@@H]1CC/C(C)=C/CC(C)(C)/C=C/C(=O)[C@@H]1C						inactive	inactive	inactive	inactive	inactive
C/C1=C\CC(C)(C)/C=C/C(=O)[C@H](C)[C@H](N)CC1 (racemic)	63.3	16.4	69	51.9	59.6					
C/C1=C\CC[C@@]2(C)O[C@H]2CC(C)(C)/C=C/C1=O (racemic)					52.6	inactive	inactive		inactive	inactive
C[C@H]1C(=O)/C=C/C(C)(C)C[C@@H]2O[C@]2(C)CC[C@H]1N (racemic)					18.3	inactive	inactive		inactive	inactive
C/C1=C\CC(C)(C)[C@H](C#N)CC(=O)[C@H](C)[C@H](C#N)CC1 (racemic)					66.5	inactive	inactive		inactive	inactive
CCCCN[C@@H]1CC/C(C)=C/CC(C)(C)/C=C/C(=O)[C@@H]1C (racemic)				36.6	41.6		inactive		inactive	inactive
CCCCN[C@@H]1CC/C(C)=C/CC(C)(C)/C=C/[C@H](O)[C@@H]1C (racemic)	19.6	35.3	26.3	27.2	16.1					
CCCCN[C@@H]1CC[C@@]2(C)O[C@H]2CC(C)(C)/C=C/C(=O)[C@@H]1C (racemic)		16.5	48.2	37.6	51		inactive			
C/C1=C\CC(C)(C)/C=C/C(=O)[C@H](C)[C@H](NCc2ccccc2)CC1 (racemic)						inactive	inactive	inactive	inactive	inactive
C/C1=C\CC(C)(C)/C=C/C(O)/C(C)=C/CC1 (racemic)						inactive	inactive	inactive	inactive	inactive
C/C1=C\CC(C)(C)/C=C/[C@H](O)[C@@]2(C)O[C@H]2CC1 (racemic)						inactive	inactive	inactive	inactive	inactive
CC(=O)N[C@@H]1CC/C(C)=C/CC(C)(C)/C=C/C(=O)[C@@H]1C (racemic)						inactive	inactive	inactive	inactive	inactive
CC(=O)N[C@@H]1CC/C(C)=C/CC(C)(C)/C=C/[C@H](O)[C@@H]1C (racemic)						inactive	inactive	inactive	inactive	inactive
CC(=O)N[C@@H]1CC[C@@]2(C)O[C@H]2CC(C)(C)/C=C/C(=O)[C@@H]1C (racemic)						inactive	inactive	inactive	inactive	inactive
CC(=O)OC1/C=C/C(C)(C)C/C=C(\C)CC/C=C/1C (racemic)						inactive	inactive	inactive	inactive	inactive
C[C@H]1C(=O)/C=C/C(C)(C)C[C@@H]2O[C@]2(C)CC[C@H]1NCc1ccccc1 (racemic)						inactive	inactive	inactive	inactive	inactive
Cc1c2ccncc2c(C)c2c1[nH]c1ccccc12 [ELLIPTECINE]	4.5	25.2	9.34	1.62	1.01					
